Measurements published in ChEMBL document CHEMBL1153726, “Synthesis and anticancer activity of sclerophytin-inspired hydroisobenzofurans” (Bioorg Med Chem Lett, 2009).

Assays:
Assay type in all cases: functional
SK-MEL-2 = assay: Growth inhibition of human SK-MEL-2 cells at 1 uM after 96 hrs by MTT assay; set-up: scale not given: the % may be the effect or the level left
SK-MEL-5 = assay: Growth inhibition of human SK-MEL-5 cells at 1 uM after 96 hrs by MTT assay; set-up: scale not given: the % may be the effect or the level left
KM12 = assay: Growth inhibition of human KM12 cells at 100 nM after 96 hrs by MTT assay; set-up: scale not given: the % may be the effect or the level left
A498 = assay: Growth inhibition of human A498 cells at 10 nM after 96 hrs by MTT assay; set-up: scale not given: the % may be the effect or the level left
HCT-116 = assay: Growth inhibition of human HCT116 cells at 1 uM after 96 hrs by MTT assay; set-up: scale not given: the % may be the effect or the level left
K562 [1] = assay: Growth inhibition of human K562 cells at 1 nM after 96 hrs by MTT assay; set-up: scale not given: the % may be the effect or the level left
SR = assay: Growth inhibition of human SR cells at 10 nM after 96 hrs by MTT assay; set-up: scale not given: the % may be the effect or the level left
SK-MEL-28 = assay: Growth inhibition of human SK-MEL-28 cells at 1 nM after 96 hrs by MTT assay; set-up: scale not given: the % may be the effect or the level left
SNB-19 = assay: Growth inhibition of human SNB19 cells after 96 hrs by MTT assay; details: SNB-19, 96 h
Method in brief: (§1)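 Tested in the NCI 60-cell-line panel in five-dose format; GI50 and LC50 values reported for each cell line.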

OVCAR-5 [2] = assay: Growth inhibition of human OVCAR5 cells at 100 nM after 96 hrs by MTT assay; set-up: scale not given: the % may be the effect or the level left
HOP-92 = assay: Growth inhibition of human HOP92 cells at 1 nM after 96 hrs by MTT assay; set-up: scale not given: the % may be the effect or the level left
UACC-257 = assay: Growth inhibition of human UACC257 cells at 10 uM after 96 hrs by MTT assay; set-up: scale not given: the % may be the effect or the level left
BT-549 = assay: Growth inhibition of human BT549 cells at 100 nM after 96 hrs by MTT assay; set-up: scale not given: the % may be the effect or the level left
OVCAR-8 = assay: Growth inhibition of human OVCAR8 cells after 96 hrs by MTT assay; details: OVCAR-8, 96 h; method in brief: as §1
OVCAR-5 [3] = assay: Growth inhibition of human OVCAR5 cells after 96 hrs by MTT assay; details: OVCAR-5, 96 h; method in brief: as §1
M14 = assay: Growth inhibition of human M14 cells at 1 nM after 96 hrs by MTT assay; set-up: scale not given: the % may be the effect or the level left
NCI-H522 = assay: Growth inhibition of human NCI-H522 cells at 100 nM after 96 hrs by MTT assay; set-up: scale not given: the % may be the effect or the level left
DU-145 = assay: Growth inhibition of human DU145 cells at 10 nM after 96 hrs by MTT assay; set-up: scale not given: the % may be the effect or the level left
K562 [4] = assay: Growth inhibition of human K562 cells at 100 nM after 96 hrs by MTT assay; set-up: scale not given: the % may be the effect or the level left
MDA-MB-468 = assay: Growth inhibition of human MDA-MB-468 cells after 96 hrs by MTT assay; details: MDA-MB-468, 96 h
Method in brief: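 Run in the NCI 60 human tumour cell line panel as a five-dose assay. GI50 and LC50 were reported for each cell line.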

U-251 = assay: Growth inhibition of human U251 cells at 1 uM after 96 hrs by MTT assay; set-up: scale not given: the % may be the effect or the level left
T47D = assay: Growth inhibition of human T47D cells at 10 uM after 96 hrs by MTT assay; set-up: scale not given: the % may be the effect or the level left
SF-539 = assay: Growth inhibition of human SF539 cells at 10 uM after 96 hrs by MTT assay; set-up: scale not given: the % may be the effect or the level left
SK-OV-3 = assay: Growth inhibition of human SKOV3 cells at 1 nM after 96 hrs by MTT assay; set-up: scale not given: the % may be the effect or the level left
HCT-15 = assay: Growth inhibition of human HCT15 cells at 1 uM after 96 hrs by MTT assay; set-up: scale not given: the % may be the effect or the level left
PC-3 = assay: Growth inhibition of human PC3 cells after 96 hrs by MTT assay; details: PC-3, 96 h; method in brief: as §1
NCI/ADR-RES = assay: Growth inhibition of human NCI/ADR-RES cells at 10 nM after 96 hrs by MTT assay; set-up: scale not given: the % may be the effect or the level left
[5] = read-out: LC50 (the source's name)
[6] = read-out: Log10GI50 (converted)
[7] = read-out: Log10LC50 (converted)

`C=C(C)[C@H]1CC=C(C)C2=CO[C@@H](c3ccccc3F)[C@@H]21` gave an Activity (SK-MEL-2) of 31%, an Activity (SK-MEL-5) of 21% and an Activity (KM12) of 90%. It also gave an Activity (A498) of 91%, an Activity (HCT-116) of 15% and an Activity (K562 [1]) of 101%. For the same compound, the Activity (SR) was 81%, the Activity (SK-MEL-28) was 98% and the GI50 (SNB-19; read-out: GI50) was 10.7 µM. The CC50 (SNB-19; [5]) was 47.4 µM, the GI50 (SNB-19; [6]) was 10.7 µM and the CC50 (SNB-19; [7]) was 47.9 µM. It also gave a TGI (SNB-19; read-out: Log10TGI (converted)) of 22.4 µM, a TGI (SNB-19; read-out: TGI) of 22.5 µM and an Activity (OVCAR-5 [2]) of 100%. It also gave an Activity (HOP-92) of 88%, an Activity (UACC-257) of 76.82% and an Activity (BT-549) of 67%. The GI50 (OVCAR-8; read-out: GI50) was 11.9 µM, the CC50 (OVCAR-8; [5]) was 79 µM and the GI50 (OVCAR-8; [6]) was 11.7 µM. It also gave a CC50 (OVCAR-8; [7]) of 79.4 µM, a TGI (OVCAR-8; read-out: Log10TGI (converted)) of 30.9 µM and a TGI (OVCAR-8; read-out: TGI) of 30.6 µM. It also gave a GI50 (OVCAR-5 [3]; read-out: GI50) of 23.6 µM, an LC50 (50% lethal concentration) (OVCAR-5 [3]; read-out: LC50) of 72.3 µM and a GI50 (OVCAR-5 [3]; [6]) of 23.4 µM. The LC50 (50% lethal concentration) (OVCAR-5 [3]; [7]) was 72.4 µM, the TGI (OVCAR-5 [3]; read-out: Log10TGI (converted)) was 41.7 µM and the TGI (OVCAR-5 [3]; read-out: TGI) was 41.3 µM. It also gave an Activity (M14) of 97%, an Activity (NCI-H522) of 71% and an Activity (DU-145) of 84%. For the same compound, the Activity (K562 [4]) was 68%, the GI50 (MDA-MB-468; read-out: GI50) was 1.43 µM and the CC50 (MDA-MB-468; [5]) was 66.1 µM. For the same compound, the GI50 (MDA-MB-468; [6]) was 1.45 µM, the CC50 (MDA-MB-468; [7]) was 66.1 µM and the TGI (MDA-MB-468; read-out: Log10TGI (converted)) was 14.1 µM. It also gave a TGI (MDA-MB-468; read-out: TGI) of 14.1 µM, an Activity (U-251) of 18% and an Activity (T47D) of 56.11%. The Activity (SF-539) was 92.75%, the Activity (SK-OV-3) was 98% and the Activity (HCT-15) was 31%. The GI50 (PC-3; read-out: GI50) was 2.49 µM, the CC50 (PC-3; [5]) was 57.2 µM and the GI50 (PC-3; [6]) was 2.51 µM. The CC50 (PC-3; [7]) was 57.5 µM, the TGI (PC-3; read-out: Log10TGI (converted)) was 16.6 µM and the TGI (PC-3; read-out: TGI) was 16.5 µM. The Activity (NCI/ADR-RES) was 97%.
